Assay: Metabolic stability in mouse microsomes assessed as decrease in parent compound level after 30 mins by LC/MS
Type: ADME, Microsome
Settings: read-out: Activity
In short: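 Compounds were incubated with mouse liver microsomes supplemented with UDP-glucuronosyltransferase, covering primary and secondary metabolism. Turnover was expressed as % of parent metabolized at 30 min.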
For `Oc1ccccc1-c1nc(N[C@H]2CCNC2)c2ccccc2n1`, the metabolised at 0.5 h was 25%.
Compound `Oc1ccc(-c2cc[nH]n2)cc1-c1nc(N[C@H]2CCNC2)c2ccccc2n1` has a metabolised at 0.5 h of 27%.
`COc1cc2nc(-c3cc(F)ccc3O)nc(N[C@@H]3CNC[C@H]3C(C)(C)O)c2cc1OC` gave a metabolised at 0.5 h of 23%.
Work on `Oc1ccc(F)cc1-c1nc(N[C@H]2CCNC2)c2ccccc2n1` yielded a metabolised at 0.5 h of 27%.
`COCCOc1ccc2c(N[C@H]3CCNC3)nc(-c3cc(F)ccc3O)nc2c1` gave a metabolised at 0.5 h of 25%.
Compound `CC(C)(O)[C@@H]1CNC[C@H]1Nc1nc(-c2cc(-c3cc[nH]n3)ccc2O)nc2ccccc12` has a metabolised at 0.5 h of 22%.

From ChEMBL document CHEMBL1649416, “Structure-based design of potent and selective 2-(quinazolin-2-yl)phenol inhibitors of checkpoint kinase 2” (J Med Chem, 2011)
